Test results as given in ChEMBL document CHEMBL2169744, “Discovery and optimization of potent and selective imidazopyridine and imidazopyridazine mTOR inhibitors” (Bioorg Med Chem Lett, 2012).
In brackets after ≈: the same amount, converted by molar mass. Activity calls are given as the source filed them. The rule behind the calls is not given here.

Tests used:
Mus musculus [1] = test: Inhibition of PI3Kalpha in po dosed mouse assessed as inhibition of HGF-induced AKT Thr308-phosphorylation in liver tissue after 6 hrs; assay type: functional, organism-based
In short: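 Single oral dose to mice of vehicle (50% PEG400, 1% Pluronic F68, pH 2.2 with MSA) or compound at 10, 30 or 100 mg/kg, n = 3 per dose. HGF-stimulated liver taken at 6 h; pAKT (S473, T308) and pS6RP measured in lysate by MSD assay. Plasma drug levels measured. Factorial ANOVA versus vehicle, then Dunnett's test.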

Mus musculus [2] = test: Toxicity in mouse assessed weight loss at 100 mg/kg, po administered QD for 7 days measured on day 3 relative to vehicle-treated control; assay type: organism-based; parameters: dose 100 mg/kg, route oral; details: in vivo, 168 h
In short: (§1)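 Seven-day tolerability study in mice, n = 5 per group. Oral dosing QD at 60 or 100 mg/kg. Body weight monitored; animals with average weight loss >20% removed from study.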

[3] = Volume of distribution at steady state in rat at 1 mg/kg, iv; assay type: ADME, organism-based; parameters: dose 1 mg/kg, route intravenous; details: in vivo, read-out: Vdss
[4] = Half life in rat at 1 mg/kg, iv; assay type: ADME, organism-based; parameters: dose 1 mg/kg, route intravenous; details: in vivo
[5] = Solubility of the compound in simulated intestinal fluid; assay type: physicochemical
[6] = Half life in rat at 0.5 mg/kg, iv; assay type: ADME, organism-based; parameters: dose 0.5 mg/kg, route intravenous; details: in vivo
[7] = Clearance in rat at 1 mg/kg, iv; assay type: ADME, organism-based; parameters: dose 1 mg/kg, route intravenous; details: in vivo
Mus musculus [8] = test: Inhibition of mTORC2 in po dosed mouse assessed as inhibition of HGF-induced AKT Ser473-phosphorylation in liver tissue at 100 mg/kg, po measured at 24 hrs; assay type: functional, organism-based; parameters: dose 100 mg/kg
In short: (§2)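 Time course in mouse liver: single oral dose of 100 mg/kg, sampled at 3, 6, 8 and 24 h. Inhibition of HGF-induced pAKT (S473 and T308) and pS6 in liver tissue measured against vehicle controls.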

[9] = Clearance in rat liver microsomes; assay type: ADME, Microsome; details: read-out: CLH
[10] = Antitumor activity against human U87MG cells xenografted in mouse assessed as tumor growth inhibition at 60 mg/kg, po administered QD for 2 weeks relative to vehicle-treated control; assay type: functional, U-87MG ATCC; details: U-87 MG, 336 h, read-out: TGI
In short: (§3)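 Mice bearing established U87-MG tumours dosed orally with vehicle or compound at 10, 30 or 60 mg/kg QD or 30 mg/kg BID for 2 weeks. Tumour volume (mm3) tracked, mean ± SE, n = 10. TGI relative to vehicle controls; significance by repeated-measures ANOVA followed by Dunnett's test.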

Mus musculus [11] = test: Inhibition of PI3Kalpha in po dosed mouse assessed as inhibition of HGF-induced AKT Thr308-phosphorylation in liver tissue at 100 mg/kg, po measured at >8 hrs; assay type: functional, organism-based; parameters: dose 100 mg/kg; in short: as §2
[12] = Drug excretion in po dosed Sprague-Dawley rat urine; assay type: ADME, organism-based; details: in vivo
Mus musculus [13] = test: Toxicity in mouse assessed adverse effects at 60 mg/kg, po administered QD for 7 days relative to vehicle-treated control; assay type: organism-based; parameters: dose 60 mg/kg, route oral; details: in vivo, 168 h; in short: as §1
[14] = AUC in rat at 0.5 mg/kg, iv; assay type: ADME, organism-based, Plasma; parameters: dose 0.5 mg/kg, route intravenous; details: plasma
[15] = Volume of distribution at steady state in rat at 0.5 mg/kg, iv; assay type: ADME, organism-based; parameters: dose 0.5 mg/kg, route intravenous; details: in vivo, read-out: Vdss
Mus musculus [16] = test: Inhibition of PI3Kalpha in po dosed mouse assessed as inhibition of HGF-induced AKT Thr308-phosphorylation in liver tissue at 100 mg/kg, po measured at 24 hrs; assay type: functional, organism-based; parameters: dose 100 mg/kg; in short: as §2
[17] = Clearance in human liver microsomes; assay type: ADME, Microsome; details: read-out: CLH
[18] = Inhibition of mTORC1-mediated pS6 Ser240/244-phosphorylation in human U87MG cells; assay type: cell-based, U-87MG ATCC; details: U-87 MG
In short: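 Cell assay in U87MG cells measuring phosphorylation of the mTOR substrate S6 (S240/244), n ≥ 2.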

Mus musculus [19] = test: Inhibition of mTORC2 in po dosed mouse assessed as inhibition of HGF-induced AKT Ser473-phosphorylation in liver tissue at 100 mg/kg, po measured at >8 hrs; assay type: functional, organism-based; parameters: dose 100 mg/kg; in short: as §2
[20] = Efflux ratio of apparent permeability from basal to apical to apical to basal side of pig LLC-PK1 cells; assay type: ADME, cell-based, Sus scrofa
[21] = target: Phosphatidylinositol 4,5-bisphosphate 3-kinase catalytic subunit beta isoform (Homo sapiens, UniProt P42338); test: Inhibition of PI3Kbeta by AlphaScreen assay
Phosphatidylinositol 4,5-bisphosphate 3-kinase catalytic subunit beta isoform, sequence (P42338 whole entry, canonical isoform): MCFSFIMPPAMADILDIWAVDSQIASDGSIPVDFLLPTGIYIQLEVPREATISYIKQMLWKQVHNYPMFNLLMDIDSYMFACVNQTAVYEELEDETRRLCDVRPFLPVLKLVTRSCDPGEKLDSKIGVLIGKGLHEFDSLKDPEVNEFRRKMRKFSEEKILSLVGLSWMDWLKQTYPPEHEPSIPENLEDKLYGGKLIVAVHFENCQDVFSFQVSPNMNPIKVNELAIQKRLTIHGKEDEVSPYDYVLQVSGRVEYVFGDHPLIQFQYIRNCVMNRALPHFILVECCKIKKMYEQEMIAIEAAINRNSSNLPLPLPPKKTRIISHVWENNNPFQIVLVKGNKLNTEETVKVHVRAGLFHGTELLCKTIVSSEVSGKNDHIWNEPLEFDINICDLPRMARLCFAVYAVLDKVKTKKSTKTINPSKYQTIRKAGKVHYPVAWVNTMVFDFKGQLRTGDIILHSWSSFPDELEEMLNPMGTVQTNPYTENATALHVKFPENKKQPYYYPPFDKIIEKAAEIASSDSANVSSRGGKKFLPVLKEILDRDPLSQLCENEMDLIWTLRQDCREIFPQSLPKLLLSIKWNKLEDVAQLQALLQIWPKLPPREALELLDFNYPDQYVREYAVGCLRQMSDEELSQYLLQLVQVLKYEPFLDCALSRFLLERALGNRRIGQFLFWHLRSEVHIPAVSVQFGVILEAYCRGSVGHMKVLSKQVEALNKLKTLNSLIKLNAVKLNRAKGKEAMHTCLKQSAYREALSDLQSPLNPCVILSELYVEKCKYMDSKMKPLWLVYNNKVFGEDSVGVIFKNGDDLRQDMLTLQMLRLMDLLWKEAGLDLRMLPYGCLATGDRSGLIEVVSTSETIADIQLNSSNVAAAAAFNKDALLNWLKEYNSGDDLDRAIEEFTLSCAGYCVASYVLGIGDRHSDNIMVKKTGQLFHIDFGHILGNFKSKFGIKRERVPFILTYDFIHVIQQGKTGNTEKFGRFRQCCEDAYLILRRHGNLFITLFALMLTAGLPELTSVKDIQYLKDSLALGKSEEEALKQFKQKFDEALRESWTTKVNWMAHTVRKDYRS

[22] = Antitumor activity against human U87MG cells xenografted in mouse assessed as tumor growth inhibition at 30 mg/kg, po administered BID for 2 weeks relative to vehicle-treated control; assay type: functional, U-87MG ATCC; details: U-87 MG, 336 h, read-out: TGI; in short: as §3
[23] = Drug excretion in iv dosed Sprague-Dawley rat urine; assay type: ADME, organism-based; details: in vivo
Rattus norvegicus [24] = test: Drug metabolism in po dosed Sprague-Dawley rat assessed as triazine amine glucuronide derivative; assay type: ADME, organism-based; details: in vivo
[25] = Solubility of the compound in phosphate buffered saline; assay type: physicochemical
U-87MG ATCC [26] = test: Antitumor activity against human U87MG cells xenografted in po dosed mouse assessed as tumor growth inhibition administered QD for 2 weeks; assay type: functional, organism-based; in short: as §3
[27] = Plasma protein binding in rat at 5 mg/kg, po; assay type: ADME, organism-based; parameters: dose 5 mg/kg, route oral; details: read-out: PPB (converted)
[28] = target: Phosphatidylinositol 4,5-bisphosphate 3-kinase catalytic subunit alpha isoform (Homo sapiens, UniProt P42336); test: Inhibition of PI3Kalpha by AlphaScreen assay
Phosphatidylinositol 4,5-bisphosphate 3-kinase catalytic subunit alpha isoform, sequence (P42336 whole entry, canonical isoform): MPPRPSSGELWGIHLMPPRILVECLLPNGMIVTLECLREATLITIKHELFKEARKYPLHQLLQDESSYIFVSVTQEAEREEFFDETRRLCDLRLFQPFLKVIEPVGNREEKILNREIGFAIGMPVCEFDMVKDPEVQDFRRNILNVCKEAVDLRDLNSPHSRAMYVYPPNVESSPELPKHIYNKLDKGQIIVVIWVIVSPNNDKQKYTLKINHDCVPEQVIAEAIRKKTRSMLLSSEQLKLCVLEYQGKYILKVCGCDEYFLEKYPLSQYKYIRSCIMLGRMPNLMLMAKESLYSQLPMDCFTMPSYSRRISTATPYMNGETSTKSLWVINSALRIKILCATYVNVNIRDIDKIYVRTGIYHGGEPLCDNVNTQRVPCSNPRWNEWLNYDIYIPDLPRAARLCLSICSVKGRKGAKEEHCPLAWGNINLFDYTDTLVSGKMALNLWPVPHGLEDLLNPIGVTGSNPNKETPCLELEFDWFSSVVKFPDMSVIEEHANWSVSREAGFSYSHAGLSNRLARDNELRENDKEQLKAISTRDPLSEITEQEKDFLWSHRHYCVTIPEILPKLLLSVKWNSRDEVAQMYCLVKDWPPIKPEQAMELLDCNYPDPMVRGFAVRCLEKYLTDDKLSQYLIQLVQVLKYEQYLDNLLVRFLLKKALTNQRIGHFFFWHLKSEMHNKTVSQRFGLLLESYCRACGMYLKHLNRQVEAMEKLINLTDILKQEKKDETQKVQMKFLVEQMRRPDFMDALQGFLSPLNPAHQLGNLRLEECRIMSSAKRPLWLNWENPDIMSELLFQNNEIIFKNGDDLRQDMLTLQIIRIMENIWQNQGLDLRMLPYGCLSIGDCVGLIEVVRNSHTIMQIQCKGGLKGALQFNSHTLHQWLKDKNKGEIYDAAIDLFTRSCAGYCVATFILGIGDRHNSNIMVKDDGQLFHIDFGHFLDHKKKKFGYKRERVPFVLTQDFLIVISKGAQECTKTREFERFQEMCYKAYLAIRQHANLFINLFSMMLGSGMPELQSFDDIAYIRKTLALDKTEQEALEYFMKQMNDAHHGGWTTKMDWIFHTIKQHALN

Mus musculus [29] = species: Mus musculus; test: animal or person; details: Liver, 6 h
[30] = Inhibition of mTORC2-mediated AKT Ser473-phosphorylation in human U87 cells; assay type: cell-based, U-87MG ATCC; details: U-87 MG
In short: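 Cell assay in U87 cells measuring pAKT (S473), n ≥ 2.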

[31] = Apparent permeability from basal to apical side of pig LLC-PK1 cells; assay type: ADME, cell-based, Sus scrofa
[32] = Oral bioavailability in rat at 5 mg/kg; assay type: ADME, organism-based; details: in vivo
In short: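 Rat oral PK at 5.0 mpk in 1% Tween 80, 2% HPMC, 97% H2O, pH 2.2 (methanesulfonic acid).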

[33] = Apparent permeability from apical to basal side of pig LLC-PK1 cells; assay type: ADME, cell-based, Sus scrofa
Mus musculus [34] = test: Inhibition of mTORC1 in po dosed mouse assessed as inhibition of HGF-induced pS6-phosphorylation in liver tissue at 100 mg/kg, po measured at 24 hrs; assay type: functional, organism-based; parameters: dose 100 mg/kg; in short: as §2
Rattus norvegicus [35] = test: Drug metabolism in po dosed Sprague-Dawley rat assessed as pyrazole glucuronide derivative; assay type: ADME, organism-based; details: in vivo
Mus musculus [36] = species: Mus musculus; test: animal or person; details: Liver, 6 h; remark: listed apart in the source
[37] = Oral bioavailability in rat at 1 mg/kg; assay type: ADME, organism-based; details: in vivo
[38] = Clearance in rat at 0.5 mg/kg, iv; assay type: ADME, organism-based; parameters: dose 0.5 mg/kg, route intravenous; details: in vivo
[39] = Inhibition of mTORC1-mediated 4EBP1-phosphorylation in human U87 cells; assay type: cell-based, U-87MG ATCC; details: Homo sapiens, U-87 MG; read-out: IC50
Rattus norvegicus [40] = test: Drug metabolism in po dosed Sprague-Dawley rat assessed as imidazopyridine oxidation; assay type: ADME, organism-based; details: in vivo
Mus musculus [41] = test: Inhibition of mTORC1 in po dosed mouse assessed as inhibition of HGF-induced pS6-phosphorylation in liver tissue at 100 mg/kg, po measured at >8 hrs; assay type: functional, organism-based; parameters: dose 100 mg/kg; in short: as §2
U-87MG ATCC [42] = test: Antitumor activity against human U87MG cells xenografted in po dosed mouse assessed as tumor growth inhibition administered BID for 2 weeks; assay type: functional, organism-based; in short: as §3
[43] = Solubility of the compound in 0.01 N HCl; assay type: physicochemical; details: 0.01 N HCl; read-out: solubility

## Cc1nc(N)nc(-c2c(Nc3cc[nH]n3)nc3ccccn23)n1
Mus musculus [1]
  inhibition: Dose-dependent effect
Mus musculus [2]
  Activity: > 20%
[3]
  Vd: 1.1 L/kg
[4]
  half-life: 27 min
[5]
  solubility: 0.027 mg/mL (≈ 87.9 µM)
[6]
  half-life: 26.4 min
[7]
  clearance: 1.8 L/h/kg
Mus musculus [8]
  inhibition: inactive
[9]
  microsomal CLint: 29 µL/min/mg
[10]
  inhibition in vivo at 60 mg/kg: 82%
Mus musculus [11]
  inhibition: Active
[12]
  Drug excretion: Active
Mus musculus [13]
  Activity: Non-toxic
[14]
  AUC: 1800 nM·h
[15]
  Vd: 1.14 L/kg
Mus musculus [16]
  inhibition: inactive
[17]
  microsomal CLint: 24 µL/min/mg
[18]
  IC50: 0.069 µM
Mus musculus [19]
  inhibition: Active
[20]
  efflux ratio: 2.4
[21]
  IC50: 1.13 µM
[22]
  inhibition in vivo at 30 mg/kg: 84%
[23]
  Drug excretion: Active
Rattus norvegicus [24]
  Drug metabolism: Active
[25]
  solubility: 0.0063 mg/mL (≈ 20.5 µM)
U-87MG ATCC [26]
  TGI: Dose-dependent effect
[27]
  fraction unbound: 0.023
[28]
  IC50: 0.59 µM
Mus musculus [29]
  IC50: 0.053 µM
[30]
  IC50: 0.019 µM
[31]
  Papp B→A: 337 nm/s
[32]
  bioavailability: 24%
[33]
  Papp A→B: 138 nm/s
Mus musculus [34]
  inhibition: inactive
Rattus norvegicus [35]
  Drug metabolism: Active
Mus musculus [36]
  IC50: 0.071 µM
[37]
  bioavailability: 24%
[38]
  clearance: 1.8 L/h/kg
[39]
  IC50: 0.162 µM
Rattus norvegicus [40]
  Drug metabolism: Active
Mus musculus [41]
  inhibition: Active
U-87MG ATCC [42]
  TGI: Dose-dependent effect
[43]
  solubility: > 0.2 mg/mL
